A selection: hits, their analogues and other compounds. The true share with any hit is near 1.8%.
CHRM4 antagonist = human M4 muscarinic receptor antagonists, primary screen, CHO cells, Fluo-8 calcium fluorescence; Muscarinic acetylcholine receptor M4 (Homo sapiens), P08173; CHO-hM4 cells, ACh EC80; inhibition, % at 3 µM; 360,000 tested, 0.73% active;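 active = inhibition above its plate's cutoff, the mean inhibition of sample wells plus 3 SD, cut at about 27% in these data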
M5 PAM = human M5 muscarinic receptor positive allosteric modulators, primary screen, CHO-K1 cells, Fluo-8 calcium fluorescence. CHO-K1 hM5, ACh EC20 PAM; 0% = ACh EC20, 100% = ACh EC100. activation, % at 3 µM. 360,000 tested, 0.3% active. AID 624038, 2012;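 active = activation above the run cutoff, the mean activation of all test compounds plus 3 SD, cut at about 18% in these data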
Target sequence (P08912 whole entry, looked up): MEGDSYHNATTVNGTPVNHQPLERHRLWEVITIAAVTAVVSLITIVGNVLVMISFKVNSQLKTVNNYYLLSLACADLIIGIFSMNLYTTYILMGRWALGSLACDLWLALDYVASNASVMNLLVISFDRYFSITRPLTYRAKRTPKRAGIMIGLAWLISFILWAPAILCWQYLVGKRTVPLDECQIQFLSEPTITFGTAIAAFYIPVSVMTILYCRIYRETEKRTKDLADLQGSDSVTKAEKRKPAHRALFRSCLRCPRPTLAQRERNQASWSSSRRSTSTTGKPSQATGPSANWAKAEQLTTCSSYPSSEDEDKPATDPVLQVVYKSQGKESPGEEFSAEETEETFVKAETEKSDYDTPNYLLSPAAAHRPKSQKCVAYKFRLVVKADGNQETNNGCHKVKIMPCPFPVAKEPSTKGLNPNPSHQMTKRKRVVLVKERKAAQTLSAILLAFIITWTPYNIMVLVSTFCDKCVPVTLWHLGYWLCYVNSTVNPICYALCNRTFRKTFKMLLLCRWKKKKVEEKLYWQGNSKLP
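Assay system – human M5 receptor in CHO-K1 cells · Read-out – % activation, ACh-normalized · Technique – Fluo-8 calcium fluorescence · Dosing – single-point, 3 µM nominal · Incubation – Fluo-8 loading 80 min at 37 °C plus 30 min room temperature · Repeats – singlicate, one well per test compound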
M5 antag = human M5 muscarinic receptor antagonists, primary screen, CHO cells, Fluo-8 calcium fluorescence | Muscarinic acetylcholine receptor M5 (Homo sapiens), P08912 | CHO-hM5 cells, ACh EC80 | inhibition, % at 3 µM | 360,000 tested, 0.59% active | AID 624040, 2012;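 active = inhibition above a per-plate cutoff, the mean of that plate's test compounds plus 3 SD, cut at about 27% in these data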
CHRM4 agonist = human M4 muscarinic receptor agonists, primary screen, CHO-K1 cells, Fluo-8 calcium fluorescence. CHO-K1 hM4/Gqi5; vehicle 0%, full acetylcholine response 100%. Muscarinic acetylcholine receptor M4 (Homo sapiens), P08173. activation, % at 3 µM. 360,000 tested, 0.14% active;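 active = activation above the run mean over all test wells plus 3 SD, cut at about 32% in these data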;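 note: peak over basal fluorescence ratio per well then scaled between controls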
M5 ag = human M5 muscarinic receptor agonists, primary screen, CHO-K1 cells, Fluo-8 calcium fluorescence; CHO-K1 hM5 cells; 0% DMSO wells, 100% maximal acetylcholine response; activation, % at 3 µM; 360,000 tested, 0.19% active;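 active = activation above the run's mean over test compounds plus 3 SD, cut at about 23% in these data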;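 note: signal is peak over basal fluorescence ratio across the kinetic read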
M4 PAM = human M4 muscarinic receptor positive allosteric modulators, primary screen, CHO-K1 cells, Fluo-8 calcium fluorescence. Muscarinic acetylcholine receptor M4 (Homo sapiens), P08173. CHO-K1 hM4/Gqi5, ACh EC20; 0% = ACh EC20, 100% = maximal ACh. activation, % at 3 µM. 360,000 tested, 0.4% active;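 active = activation above its plate's cutoff, the mean activation of sample wells plus 3 SD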
Of the large screens only hits and unclear results are named; the others gave an inactive call.

COc1cc(-n2c(=O)c3ccccc3n(Cc3ccccc3)c2=O)cc(OC)c1OC	M5 PAM 30, M5 antag 30
CC12CCC(=O)N1C(C(=O)NCc1ccccc1F)CS2 (stereo not drawn)	none
C=C1C2=C(C(=O)N1OC)[C@@H](O)[C@@](C)(O)[C@@H](CCCCC)O2	M4 PAM 21.6
CCN(CC)CCCCCOc1ccccc1OC	none
COC(=O)/C=C/COc1ccccc1[N+](=O)[O-]	M4 PAM 17.8
CCCCCN1CC(=O)N2[C@@H](Cc3c([nH]c4ccccc34)C2(C)C)C1=O	none
COc1cccc(-c2cccc(NC(=O)C3CCN(Cc4ccon4)CC3)c2)c1	none
COc1cccc(CNC(=O)[C@@H]2CCCN2C(=O)[C@@H]2CCCN2C(=O)c2cccc3ccccc23)c1	none
Cc1cc(C(=O)Nc2c(F)cc(F)cc2Br)n(-c2ccccc2)n1	none
COc1ccc(OC)c(C2C=C(C34CC5CC(CC(C5)C3)C4)NC(=S)N2)c1 (stereo not drawn)	CHRM4 antagonist 43
O=C(NCCCCCCCN1CCCCCCC1)C(C1CCCCC1)C1CCCCC1	CHRM4 antagonist 75
COc1ccc(C(=O)c2sc(Nc3cccc(OC)c3)c(C(=O)Nc3cccc(C)c3C)c2N)cc1	none
Cc1ccc(N(C(=O)CS(=O)CC(=O)Nc2ccc(F)cc2)C(C(=O)NC2CCCCC2)c2ccco2)cc1 (stereo not drawn)	none
Cc1ccc(NC(=O)CSCC(=O)NC2=NCCS2)cc1	none
Clc1ccc(OCc2cn3ccccc3n2)c2ncccc12	M5 antag 35
CCCC(=O)Nc1cccc(-c2nc3ccccc3c(=O)o2)c1	M4 PAM 25
COc1ccc(-c2c(C)oc3c(CN4CCOCC4)c(O)ccc3c2=O)cc1	none
Cc1ccc(C(OCC(C)(C)C[N+](C)(C)C)c2ccccc2)cc1 (stereo not drawn)	CHRM4 antagonist 52, M5 antag 94
CCOC(=O)C1=C(C)N(c2ccccc2)C(=O)NC1c1cccc([N+](=O)[O-])c1 (stereo not drawn)	CHRM4 antagonist 75, M5 antag 39
COc1ccc(S(=O)(=O)N(C)C)cc1NC(=O)CN1C(=O)NC2(CCCC2)C1=O	none
COc1ccc(/C=C(/NC(=O)c2ccco2)C(=O)NCc2ccco2)cc1OC	M4 PAM 25.5
Cc1noc(C)c1S(=O)(=O)NCCN1CCN(c2ccccc2)CC1	M4 PAM 17.5
COc1ccc(C(=O)CSc2nnc(CNC(=O)c3ccco3)n2C)cc1	none
O=C(C[n+]1ccccc1)Nc1ccc(Oc2ccccc2)cc1	CHRM4 antagonist 47
O=C(CCc1ccccc1)Nc1cc(S(=O)(=O)N2CCOCC2)ccc1N1CCCC1	none
COC(=O)c1c(NC(=S)NC(=O)c2ccco2)sc2c1CCCC2	M4 PAM 33
S=c1[nH]nc(CN2CCCCC2)n1-c1ccc(Cl)cc1	none
COc1cc(C(O)c2nc(-c3ccccc3)cs2)ccc1F (stereo not drawn)	none
CCCCNc1c(-c2cccc(-c3ccc(OC)cc3)c2)nc2ccc(C)cn12	CHRM4 antagonist 52, M5 antag 34
O=C(CNC(=O)c1nc[nH]c1C(=O)N1CCc2ccccc2C1)OCc1ccccc1	CHRM4 antagonist 28.8, M5 antag 27.0
Cc1cc(-c2nc3cc(F)ccc3s2)ccc1N	none
CC1(C(=O)NCc2ccccc2)CN(S(C)(=O)=O)CC(=O)N1Cc1cccc(F)c1 (stereo not drawn)	M4 PAM 23.9

High-throughput results as filed in PubChem.
